The source made the active and inactive calls. No cut-off for these calls is given here.
Columns and labels:
[1] = target: D(1A) dopamine receptor (Rattus norvegicus, UniProt P18901); assay: Displacement of [3H]SCH23390 from dopamine D1 receptor in Wistar rat striatal membrane by liquid scintillation counting; format: cell membranes, Striatum
Outline: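 Female Wistar rat striatum homogenized in 50 mM Tris-HCl pH 7.4, then washed twice at 49,000g. Membranes were resuspended in Tris-ions buffer (NaCl, CaCl2, KCl, MgCl2, 0.1% ascorbate). [3H]-SCH23390 displacement was read by filtration and scintillation counting. Ki was derived using KD 0.36 nM; 3–6 independent runs in duplicate, mean SEM.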

[2] = target: D(2) dopamine receptor (Rattus norvegicus, UniProt P61169); assay: Displacement of [3H]raclopride from dopamine D2 receptor in Wistar rat striatal membrane by liquid scintillation counting; format: cell membranes, Striatum; conditions: read-out: pKi (converted)
D(2) dopamine receptor, sequence (P61169 whole entry): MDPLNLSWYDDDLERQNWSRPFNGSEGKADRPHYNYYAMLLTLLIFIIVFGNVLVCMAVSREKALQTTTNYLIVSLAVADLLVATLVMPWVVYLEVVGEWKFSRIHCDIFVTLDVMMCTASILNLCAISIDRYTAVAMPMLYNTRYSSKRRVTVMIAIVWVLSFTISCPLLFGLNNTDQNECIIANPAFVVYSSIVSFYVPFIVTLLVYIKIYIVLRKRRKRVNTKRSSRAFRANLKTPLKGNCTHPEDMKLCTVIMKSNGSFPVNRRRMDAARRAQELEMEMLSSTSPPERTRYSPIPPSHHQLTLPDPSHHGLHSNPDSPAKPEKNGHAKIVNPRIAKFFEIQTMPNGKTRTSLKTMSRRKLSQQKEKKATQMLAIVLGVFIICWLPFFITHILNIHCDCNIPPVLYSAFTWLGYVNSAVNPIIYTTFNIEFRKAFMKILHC
Outline: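 Striata from female Wistar rats (200–220 g) were homogenized in 50 mM Tris-HCl (pH 7.4) and centrifuged twice at 49,000g for 15 min at 4 °C. Membranes were resuspended in Tris buffer containing 120 mM NaCl, 2 mM CaCl₂, 5 mM KCl, 1 mM MgCl₂ and 0.1% ascorbic acid (pH 7.4). Samples were filtered, washed with cold buffer and counted by scintillation. Ki was derived using a [³H]raclopride KD of 1,25 nM, from 3–6 determinations run in duplicate.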

[3] = organism: Rattus norvegicus; assay: Selectivity for Wistar rat dopamine D2 receptor over Wistar rat dopamine D1 receptor
[4] = target: Sodium-dependent dopamine transporter (Rattus norvegicus) (UniProt P23977); assay: Inhibition of DAT in Wistar rat striatal synaptosomes at 100 uM by [3H]dopamine uptake assay; format: subcellular; conditions: Brain
Sodium-dependent dopamine transporter (Rattus norvegicus), sequence (P23977 whole entry): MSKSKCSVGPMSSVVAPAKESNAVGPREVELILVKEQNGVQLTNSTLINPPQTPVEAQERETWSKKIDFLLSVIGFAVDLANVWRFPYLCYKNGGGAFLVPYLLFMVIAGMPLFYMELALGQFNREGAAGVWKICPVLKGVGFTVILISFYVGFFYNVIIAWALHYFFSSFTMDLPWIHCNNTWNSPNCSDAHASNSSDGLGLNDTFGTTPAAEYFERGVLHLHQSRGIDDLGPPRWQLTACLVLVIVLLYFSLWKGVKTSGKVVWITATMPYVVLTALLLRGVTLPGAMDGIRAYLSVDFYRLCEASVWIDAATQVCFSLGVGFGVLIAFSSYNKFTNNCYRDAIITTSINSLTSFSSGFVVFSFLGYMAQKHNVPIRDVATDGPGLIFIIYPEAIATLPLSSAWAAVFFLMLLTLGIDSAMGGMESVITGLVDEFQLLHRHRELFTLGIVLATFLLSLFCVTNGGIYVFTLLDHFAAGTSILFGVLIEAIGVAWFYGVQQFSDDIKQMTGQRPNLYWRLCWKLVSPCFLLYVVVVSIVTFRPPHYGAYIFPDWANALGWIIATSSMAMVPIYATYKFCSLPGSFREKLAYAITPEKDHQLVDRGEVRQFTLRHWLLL
Outline: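 Synaptosomes were prepared from female Wistar rat striatum at 0–4 °C. Tissue was homogenized in 0.32 M sucrose, spun twice at 1000g for 10 min, and the pooled supernatants were spun at 16,000g for 30 min. The pellet was taken up in Krebs medium (pH 7.6, with glucose). Samples were preincubated for 10 min at 37 °C with pargyline, then given 0.5 nM final [³H]dopamine for 10 min. Uptake was stopped by ice-cold dilution and rapid fiberglass filtration.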

[5] = tested on: Mus musculus; assay: Antidepressant-like activity in NMRI mouse assessed as increase in locomotor activity at 0.01 mg/kg, ip after 6 mins by photoelectronic actimeter method; format: functional; conditions: route intraperitoneal
Outline: (§1)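 Naive male NMRI mice (25–30 g), n = 10/group; single ip injection (10 mL/kg, saline vehicle) 30 min before test, during the dark phase. Photoelectronic actimeter with two perpendicular infrared beams; beam crossings counted cumulatively at 6-min intervals over a 30-min session. Vs vehicle by ANOVA and Fisher PLSD; mean SD.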

[6] = tested on: Mus musculus; assay: Antidepressant-like activity in NMRI mouse assessed as increase in locomotor activity at 0.01 mg/kg, ip after 12 mins by photoelectronic actimeter method; format: functional; conditions: route intraperitoneal; outline: as §1
[7] = tested on: Mus musculus; assay: Antidepressant-like activity in NMRI mouse assessed as increase in locomotor activity at 0.01 mg/kg, ip after 18 mins by photoelectronic actimeter method; format: functional; conditions: route intraperitoneal; outline: as §1
[8] = tested on: Mus musculus; assay: Antidepressant-like activity in NMRI mouse assessed as increase in locomotor activity at 0.01 mg/kg, ip after 24 mins by photoelectronic actimeter method; format: functional; conditions: route intraperitoneal; outline: as §1
[9] = tested on: Mus musculus; assay: Antidepressant-like activity in NMRI mouse assessed as increase in locomotor activity at 0.01 mg/kg, ip after 30 mins by photoelectronic actimeter method; format: functional; conditions: route intraperitoneal; outline: as §1
[10] = tested on: Mus musculus; assay: Antidepressant-like activity in NMRI mouse assessed as increase in locomotor activity at 0.04 mg/kg, ip after 6 mins by photoelectronic actimeter method; format: functional; conditions: route intraperitoneal; outline: as §1
[11] = tested on: Mus musculus; assay: Antidepressant-like activity in NMRI mouse assessed as increase in locomotor activity at 0.04 mg/kg, ip after 12 mins by photoelectronic actimeter method; format: functional; conditions: route intraperitoneal; outline: as §1
[12] = tested on: Mus musculus; assay: Antidepressant-like activity in NMRI mouse assessed as increase in locomotor activity at 0.04 mg/kg, ip after 18 mins by photoelectronic actimeter method; format: functional; conditions: route intraperitoneal; outline: as §1
[13] = tested on: Mus musculus; assay: Antidepressant-like activity in NMRI mouse assessed as increase in locomotor activity at 0.04 mg/kg, ip after 24 mins by photoelectronic actimeter method; format: functional; conditions: route intraperitoneal; outline: as §1
[14] = tested on: Mus musculus; assay: Antidepressant-like activity in NMRI mouse assessed as increase in locomotor activity at 0.04 mg/kg, ip after 30 mins by photoelectronic actimeter method; format: functional; conditions: route intraperitoneal; outline: as §1
[15] = tested on: Mus musculus; assay: Antidepressant-like activity in NMRI mouse assessed as increase in locomotor activity at 0.2 mg/kg, ip after 6 mins by photoelectronic actimeter method; format: functional; conditions: route intraperitoneal; outline: as §1
[16] = tested on: Mus musculus; assay: Antidepressant-like activity in NMRI mouse assessed as increase in locomotor activity at 0.2 mg/kg, ip after 12 mins by photoelectronic actimeter method; format: functional; conditions: route intraperitoneal; outline: as §1
[17] = tested on: Mus musculus; assay: Antidepressant-like activity in NMRI mouse assessed as increase in locomotor activity at 0.2 mg/kg, ip after 18 mins by photoelectronic actimeter method; format: functional; conditions: route intraperitoneal; outline: as §1
[18] = tested on: Mus musculus; assay: Antidepressant-like activity in NMRI mouse assessed as increase in locomotor activity at 0.2 mg/kg, ip after 24 mins by photoelectronic actimeter method; format: functional; conditions: route intraperitoneal; outline: as §1
[19] = tested on: Mus musculus; assay: Antidepressant-like activity in NMRI mouse assessed as increase in locomotor activity at 0.2 mg/kg, ip after 30 mins by photoelectronic actimeter method; format: functional; conditions: route intraperitoneal; outline: as §1
[20] = tested on: Mus musculus; assay: Antidepressant-like activity in NMRI mouse assessed as increase in locomotor activity at 1 mg/kg, ip after 6 mins by photoelectronic actimeter method; format: functional; conditions: route intraperitoneal; outline: as §1
[21] = tested on: Mus musculus; assay: Antidepressant-like activity in NMRI mouse assessed as increase in locomotor activity at 1 mg/kg, ip after 12 mins by photoelectronic actimeter method; format: functional; conditions: route intraperitoneal; outline: as §1
[22] = tested on: Mus musculus; assay: Antidepressant-like activity in NMRI mouse assessed as increase in locomotor activity at 1 mg/kg, ip after 18 mins by photoelectronic actimeter method; format: functional; conditions: route intraperitoneal; outline: as §1
[23] = tested on: Mus musculus; assay: Antidepressant-like activity in NMRI mouse assessed as increase in locomotor activity at 1 mg/kg, ip after 24 mins by photoelectronic actimeter method; format: functional; conditions: route intraperitoneal; outline: as §1
[24] = tested on: Mus musculus; assay: Antidepressant-like activity in NMRI mouse assessed as increase in locomotor activity at 1 mg/kg, ip after 30 mins by photoelectronic actimeter method; format: functional; conditions: route intraperitoneal; outline: as §1
[25] = tested on: Mus musculus; assay: Antidepressant-like activity in NMRI mouse assessed as increase in locomotor activity at 5 mg/kg, ip after 6 mins by photoelectronic actimeter method; format: functional; conditions: route intraperitoneal; outline: as §1
[26] = tested on: Mus musculus; assay: Antidepressant-like activity in NMRI mouse assessed as increase in locomotor activity at 5 mg/kg, ip after 12 mins by photoelectronic actimeter method; format: functional; conditions: route intraperitoneal; outline: as §1
[27] = tested on: Mus musculus; assay: Antidepressant-like activity in NMRI mouse assessed as increase in locomotor activity at 5 mg/kg, ip after 18 mins by photoelectronic actimeter method; format: functional; conditions: route intraperitoneal; outline: as §1
[28] = tested on: Mus musculus; assay: Antidepressant-like activity in NMRI mouse assessed as increase in locomotor activity at 5 mg/kg, ip after 24 mins by photoelectronic actimeter method; format: functional; conditions: route intraperitoneal; outline: as §1
[29] = tested on: Mus musculus; assay: Antidepressant-like activity in NMRI mouse assessed as increase in locomotor activity at 5 mg/kg, ip after 30 mins by photoelectronic actimeter method; format: functional; conditions: route intraperitoneal; outline: as §1
[30] = tested on: Mus musculus; assay: Antidepressant-like activity in NMRI mouse assessed as increase in locomotor activity at 25 mg/kg, ip after 6 mins by photoelectronic actimeter method; format: functional; conditions: route intraperitoneal; outline: as §1
[31] = tested on: Mus musculus; assay: Antidepressant-like activity in NMRI mouse assessed as increase in locomotor activity at 25 mg/kg, ip after 12 mins by photoelectronic actimeter method; format: functional; conditions: route intraperitoneal; outline: as §1
[32] = tested on: Mus musculus; assay: Antidepressant-like activity in NMRI mouse assessed as increase in locomotor activity at 25 mg/kg, ip after 18 mins by photoelectronic actimeter method; format: functional; conditions: route intraperitoneal; outline: as §1
[33] = tested on: Mus musculus; assay: Antidepressant-like activity in NMRI mouse assessed as increase in locomotor activity at 25 mg/kg, ip after 24 mins by photoelectronic actimeter method; format: functional; conditions: route intraperitoneal; outline: as §1
[34] = tested on: Mus musculus; assay: Antidepressant-like activity in NMRI mouse assessed as increase in locomotor activity at 25 mg/kg, ip after 30 mins by photoelectronic actimeter method; format: functional; conditions: route intraperitoneal; outline: as §1
[35] = tested on: Mus musculus; assay: Antidepressant-like activity in NMRI mouse assessed as increase in locomotor activity at 0.2 mg/kg, ip by photoelectronic actimeter method in presence of D2 receptor antagonist haloperidol; format: functional, organism-based; parameters: dose 0.2 mg/kg
Outline: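 Male NMRI mice, n = 10/group. Haloperidol 0.03 mg/kg sc given just before ip test compound (0.2 mg/kg) or saline, 30 min before testing. Spontaneous locomotion was counted as infrared beam crossings in a photoelectric actimeter over 30 min. Groups were compared by Fisher PLSD; mean SD.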

[36] = tested on: Mus musculus; assay: Antidepressant-like activity in NMRI mouse assessed as reduction in immobility time at 0.01 mg/kg, ip by forced swimming test; format: functional, organism-based; parameters: dose 0.01 mg/kg
Outline: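 Male NMRI mice, 10/group, not pre-tested; ip dosing in saline 30 min before test. Each mouse swam 6 min in a cylinder (12 cm diameter, 13 cm water, 23–24 °C). Immobility was scored over the last 4 min after a 2-min delay. Imipramine 16 mg/kg was the reference. Analysis by ANOVA with Fisher PLSD.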

[37] = tested on: Mus musculus; assay: Antidepressant-like activity in NMRI mouse assessed as reduction in immobility time at 0.01 mg/kg, ip by forced swimming test in presence of D2 receptor antagonist haloperidol; format: functional, organism-based; parameters: dose 0.01 mg/kg
Outline: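 Male NMRI mice, 10/group. Haloperidol 0.03 mg/kg sc was injected just before ip test compound, 30 min before a 6-min forced swim (water 23–24 °C, depth 13 cm). Immobility was measured during the final 4 min. Analysis by ANOVA with Fisher PLSD.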

D(1A) dopamine receptor, sequence (P18901 whole entry): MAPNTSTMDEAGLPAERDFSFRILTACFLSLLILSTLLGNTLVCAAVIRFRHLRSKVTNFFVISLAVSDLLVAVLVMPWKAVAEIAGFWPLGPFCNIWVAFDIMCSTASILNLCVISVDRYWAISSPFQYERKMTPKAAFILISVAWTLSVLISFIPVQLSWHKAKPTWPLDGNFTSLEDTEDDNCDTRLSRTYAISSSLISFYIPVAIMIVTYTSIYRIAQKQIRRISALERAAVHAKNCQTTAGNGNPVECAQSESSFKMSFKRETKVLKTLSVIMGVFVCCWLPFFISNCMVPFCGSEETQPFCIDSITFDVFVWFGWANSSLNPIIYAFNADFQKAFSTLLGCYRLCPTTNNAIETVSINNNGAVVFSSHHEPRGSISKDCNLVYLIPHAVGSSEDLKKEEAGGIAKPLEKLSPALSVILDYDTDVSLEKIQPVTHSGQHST

Oc1cc2c(cc1Cl)CCNC2c1ccccc1 (stereo not drawn)
Ki [1]: 247 nM | Ki [2]: 1120 nM | fold change (FC) [3]: 0.2 | Activity [4]: inactive

COc1cc2c(cc1Cl)CCN(C)C2Cc1ccccc1 (stereo not drawn)
Ki [1]: 1640 nM | Ki [2]: 1530 nM | fold change (FC) [3]: 0.8 | Activity [4]: inactive

CCCCC1c2cc(O)c(Cl)cc2CCN1C (stereo not drawn)
Ki [1]: 1140 nM | Ki [2]: 395 nM | fold change (FC) [3]: 2.3 | Activity [4]: inactive

CCCCC1NCCc2cc(Cl)c(OC)cc21 (stereo not drawn)
Ki [1]: 17300 nM | Ki [2]: 780 nM | fold change (FC) [3]: 20 | Activity [4]: inactive

CCCCC1NCCc2cc(O)c(Cl)cc21 (stereo not drawn)
Ki [1]: 3230 nM | Ki [2]: 60.3 nM | fold change (FC) [3]: 49 | Activity [4]: inactive | Activity [5]: 72 | Activity [6]: 105 | Activity [7]: 133 | Activity [8]: 147 | Activity [9]: 153 | Activity [10]: 102 | Activity [11]: 142 | Activity [12]: 170 | Activity [13]: 185 | Activity [14]: 200 | Activity [15]: 115 | Activity [16]: 186 | Activity [17]: 219 | Activity [18]: 255 | Activity [19]: 277 | Activity [20]: 122 | Activity [21]: 200 | Activity [22]: 257 | Activity [23]: 307 | Activity [24]: 340 | Activity [25]: 153 | Activity [26]: 276 | Activity [27]: 345 | Activity [28]: 411 | Activity [29]: 464 | Activity [30]: 170 | Activity [31]: 260 | Activity [32]: 319 | Activity [33]: 367 | Activity [34]: 426 | Activity [35]: inactive | Activity [36]: Active | Activity [37]: inactive

CCCCC1c2cc(OC)c(Cl)cc2CCN1C (stereo not drawn)
Ki [1]: 7280 nM | Ki [2]: 3770 nM | fold change (FC) [3]: 2.7 | Activity [4]: inactive

O=C(CCCN1CCC(O)(c2ccc(Cl)cc2)CC1)c1ccc(F)cc1
fold change (FC) [3]: 20

From ChEMBL document CHEMBL1154100, “Tetrahydroisoquinolines as dopaminergic ligands: 1-Butyl-7-chloro-6-hydroxy-tetrahydroisoquinoline, a new compound with antidepressant-like activity in mice” (Bioorg Med Chem, 2009)
